Consider 14 compounds from ChEMBL document CHEMBL1144293, “4-(2-Pyridyl)piperazine-1-benzimidazoles as potent TRPV1 antagonists” (Bioorg Med Chem Lett, 2005).

Data set [1] concerns the target T1, Transient receptor potential cation channel subfamily V member 1 (Homo sapiens, UniProt Q8NER1). Nature of the data set: Antagonist activity in capsaicin-induced FLIPR assays in HEK293 cells expressing human TRPV1. It is filed as functional, cell-based. The method, boiled down: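 HEK293 cells stably expressing human TRPV1; channel activated with 100 nM capsaicin and block of the calcium influx read on a fluorometric imaging plate reader (FLIPR). IC50 given as mean ± SEM of at least three determinations.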

In data set [2] the target is T1, Transient receptor potential cation channel subfamily V member 1. Nature of the data set: Antagonist activity in pH 5.5-induced FLIPR assays in HEK293 cells expressing human TRPV1. The data set is classed as functional, cell-based. Put shortly: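 Human TRPV1-expressing HEK293 line stimulated by low pH (pH 5.5) as agonist; antagonism measured as inhibition of calcium influx by FLIPR. IC50 reported as mean ± SEM from at least three determinations.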

Data set [3] can be described thus: Terminal half life value in rat at single dose of 3 mg/kg iv dose. Conditions: in vivo.
A short description of data set [4]: Time taken for cmax value in rat at single dose of 30 mg/kg oral dose. It is filed as ADME, organism-based. Also on record: dose 30 mg/kg, route oral. Conditions: in vivo. The method, boiled down: (§1)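 Rat pharmacokinetics: systemic exposure estimated after a single 3 mg/kg intravenous dose and, separately, a single 30 mg/kg oral dose. Parameters derived include Vd, CL, terminal t1/2, Tmax, Cmax and oral bioavailability (F%).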

The nature of data set [5]: Bioavailability in rat at single dose of 30 mg/kg orally. Conditions: in vivo, oral.
The nature of data set [6]: Clearance value in rat at single dose of 3 mg/kg iv dose. Conditions: in vivo.
Data set [7] in a line: Bioavailability in rat (single dose 30 mg/kg p.o.). It is filed as ADME, organism-based. Conditions: in vivo, po. Put shortly: as §1
Data set [8] in a line: Volume distribution in rat at single dose of 3 mg/kg intravenously. It is filed as ADME, organism-based. Also on record: dose 3 mg/kg, route intravenous. Conditions: in vivo, iv. Put shortly: as §1
Data set [9] can be described thus: Cmax value in rat at single dose of 30 mg/kg oral dose. It is filed as ADME, organism-based. Also noted: dose 30 mg/kg, route oral. Conditions: in vivo. Put shortly:
as §1

The nature of data set [10]: Terminal half life value in rat at single dose of 3 mg/kg intravenously. The data set is classed as ADME, organism-based. Also noted: dose 3 mg/kg, route intravenous. Conditions: in vivo, iv. Put shortly: as §1
Data set [11] in a line: Clearance value in rat at single dose of 3 mg/kg intravenously. The data set is classed as ADME, organism-based. Also on record: dose 3 mg/kg, route intravenous. Conditions: in vivo, iv. Put shortly: as §1

The structures appear in SMILES notation.

T1 sequence (Q8NER1 whole entry): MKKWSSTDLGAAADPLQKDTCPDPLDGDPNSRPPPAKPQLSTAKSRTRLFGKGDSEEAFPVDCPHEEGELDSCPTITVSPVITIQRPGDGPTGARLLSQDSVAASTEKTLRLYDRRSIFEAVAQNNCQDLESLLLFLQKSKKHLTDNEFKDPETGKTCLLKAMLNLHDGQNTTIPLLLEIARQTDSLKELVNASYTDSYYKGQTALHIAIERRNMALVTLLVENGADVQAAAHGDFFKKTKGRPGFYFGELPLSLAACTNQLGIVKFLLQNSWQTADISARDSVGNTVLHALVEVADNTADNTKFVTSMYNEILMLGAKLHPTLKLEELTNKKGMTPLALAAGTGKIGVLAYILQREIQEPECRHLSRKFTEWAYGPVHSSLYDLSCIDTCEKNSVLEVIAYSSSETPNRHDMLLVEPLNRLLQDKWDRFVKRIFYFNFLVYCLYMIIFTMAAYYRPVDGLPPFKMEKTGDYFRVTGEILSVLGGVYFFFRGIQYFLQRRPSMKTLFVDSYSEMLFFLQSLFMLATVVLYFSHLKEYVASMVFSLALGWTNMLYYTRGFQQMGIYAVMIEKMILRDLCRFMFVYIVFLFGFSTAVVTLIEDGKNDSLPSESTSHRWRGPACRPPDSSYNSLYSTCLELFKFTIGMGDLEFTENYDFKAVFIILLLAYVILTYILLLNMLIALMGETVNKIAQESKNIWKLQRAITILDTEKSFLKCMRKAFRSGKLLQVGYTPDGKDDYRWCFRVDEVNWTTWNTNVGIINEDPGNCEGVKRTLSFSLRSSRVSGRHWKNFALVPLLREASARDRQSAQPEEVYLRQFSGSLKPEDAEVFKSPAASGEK

As to `CC(C)(C)c1ccc2nc(N3CCN(c4ncccc4Cl)CC3)[nH]c2c1`, the IC50 (in general, the concentration at which inhibition is half-maximal) in data set [1] was 136 nM; in data set [2], 1690 nM.

As to `C[C@@H]1CN(c2ncccc2Cl)CCN1c1nc2ccc(C(C)(C)C)cc2[nH]1`, the half-maximal inhibitory concentration (IC50) in data set [1] is 90.4 nM; in data set [2], 104 nM. The half-life (commonly the time needed for the level to fall by half in the phase considered) was 36 min in [3] and 35.4 min in data set [10]. Further, in data set [4], the Tmax (usually the time from dosing to the highest level) was found to be 180 min. Further, the bioavailability in data set [5] and in [7] was 19.7% throughout. The clearance (in general, a measure of how efficiently the substance is removed, as volume per time) in data set [6] is 133 mL/min/kg; in data set [11], 134 mL/min/kg. The distribution volume (Vd) (as a rule, a proportionality between amount in the body and measured concentration, not a real space) in [8] worked out at 6.87 L/kg. Besides, the highest level in [9] (Cmax) was 300 ng/mL.

`COc1ccc2nc(N3CCN(c4ncccc4Cl)C[C@H]3C)[nH]c2c1` came in with a 50% inhibitory concentration (IC50) in data set [1] of 665 nM.

As to `Cc1cccnc1N1CCN(c2nc3ccc(C(C)(C)C)cc3[nH]2)[C@H](C)C1`, 597 nM corresponded to half-maximal inhibition in [2] (IC50).

Regarding `C[C@@H]1CN(c2nsnc2Cl)CCN1c1nc2ccc(C(C)(C)C)cc2[nH]1`, the IC50 in [1] was 776 nM; in [2], over 10000 nM.

On to `CC(C)(C)c1ccc(NC(=O)N2CCN(c3ncccc3Cl)CC2)cc1`, for which, in [7], the bioavailability (as a rule, dose-corrected exposure relative to a reference, in per cent) was 15%.

In the case of `C[C@@H]1CN(c2ncccc2Cl)CCN1c1nc2cc(C(C)(C)C)ccc2o1`, in [2], the IC50 amounted to 1410 nM. This counts as single-digit micromolar.

Turning to `C[C@@H]1CN(c2ncccc2C(F)(F)F)CCN1c1nc2ccc(C(C)(C)C)cc2[nH]1`, the results for the IC50 in [1] and in [2] were 32.4 nM and 1780 nM, respectively.

For `C[C@@H]1CN(c2ncccc2Cl)CCN1c1nc2ccc(Cl)cc2[nH]1`, the half-inhibitory concentration (IC50) in data set [1] is 325 nM.

With `Cc1cc2nc(N3CCN(c4ncccc4Cl)C[C@H]3C)[nH]c2cc1C`, the figures for the IC50 in data set [1] and in [2] were 113 nM and 10000 nM, respectively.

As to `CC(C)(C)c1ccc2oc(N3CCN(c4ncccc4Cl)CC3)nc2c1`, the results for the IC50 in [1] and in [2] were 2140 nM and over 10000 nM, respectively.

With `Cc1cc2nc(N3CCN(c4ncccc4Cl)CC3)n(C)c2cc1C`, the half-maximal inhibitory concentration (IC50) was 5450 nM in [1] and over 25000 nM in [2].

With `C[C@H]1CN(c2ncccc2Cl)CCN1c1nc2ccc(C(C)(C)C)cc2[nH]1`, the results for the IC50 in data set [1] and in [2] were 948 nM and 3610 nM, respectively.

Consider `Cc1cc2nc(N3CCN(c4ncccc4Cl)C[C@@H]3C)[nH]c2cc1C`, for which the IC50 in [1] was 5770 nM; in data set [2], over 25000 nM.
